# Screening data as filed in PubChem.
# Myeloid diff 2 – induction of myeloid progenitor differentiation, primary screen, cell-based, flow cytometry, MLPCN library | calls only at 10 µM | ER-HoxA9 myeloid progenitors, lysozyme-GFP differentiation | 360,000 compounds, 1% hits;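 active = normalized GFP-positive differentiation at or above the plate's own cutoff, the solvent-only control mean plus 3 SD; inconclusive = no clear call, values can overlap the other calls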;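 note: cells exposed to compound for four days before flow analysis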
# HNF4A DNA FP – change in binding of human HNF4A to DNA, primary screen, biochemical, fluorescence polarization, FITC-DNA; 1 h; activity change, % at 10 µM; 360,000 compounds, 0.3% hits; AID 1224865, 2016; in the data active = activity change above about 30%, passing the limit was not always enough
# Granule exo inh – LAMP-1 surface exposure blockers, TALL-104 cells – cell-based, flow cytometry, MLPCN library, primary screen; TALL-104 LAMP-1 surface exposure; cells stimulated with thapsigargin and PMA; inhibition, % at 10 µM; 360,000 compounds, 0.66% hits;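 active = inhibition above about 55%, limit read from the data; inconclusive = no clear call, values can overlap the other calls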
# CSN deneddyl inh – inhibitors of CSN-mediated cullin deneddylation, primary screen, biochemical, fluorescence polarization, uHTS | inhibition, % at 12.5 µM | 360,000 compounds, 0.38% hits | COP9 signalosome complex subunit 5 (Homo sapiens), Q92905 | Purified CSN, SCF-Nedd8-OG deneddylation;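 active = pattern-corrected inhibition above about 35%, with an unprinted fluorescence ratio check between 0.5 and 1.5, limit read from the data, passing the limit was not always enough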
# Target sequence (Q92905 whole entry, looked up, one chain of several): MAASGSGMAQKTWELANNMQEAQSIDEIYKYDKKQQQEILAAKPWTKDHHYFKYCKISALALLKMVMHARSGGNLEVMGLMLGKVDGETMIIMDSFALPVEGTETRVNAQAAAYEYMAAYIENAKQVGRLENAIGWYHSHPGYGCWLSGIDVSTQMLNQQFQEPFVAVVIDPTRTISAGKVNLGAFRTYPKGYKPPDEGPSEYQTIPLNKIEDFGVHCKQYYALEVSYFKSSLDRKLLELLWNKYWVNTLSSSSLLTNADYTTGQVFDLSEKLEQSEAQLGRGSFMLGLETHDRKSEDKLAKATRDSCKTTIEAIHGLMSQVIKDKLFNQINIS
#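 Test system: Human Csn5 produced in HEK293T cells | Compound: 12.5 µM single point | Times: 90 min, room temperature | Signal: Fluorescence polarization readout | Read-out basis: % inhibition of substrate cleavage by Csn5 | Controls: no-enzyme wells high, enzyme-with-substrate wells low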
# Numbers stand for hits; n = inactive; u = inconclusive; x = no result shown; + = active, no number. This is a sample that favours compounds with a hit; in the whole collection about 2.2% have one here.
SMILES,Myeloid diff 2,HNF4A DNA FP,Granule exo inh,CSN deneddyl inh
CC/C(O)=C1\C(=O)CC(c2ccccc2)CC1=NCCc1c(C)[nH]c2ccc(C)cc12 (centres undefined),+,n,n,n
O=C(O)CNC(=O)c1ccc(Oc2c(F)c(F)c(Oc3ccc(C(=O)NCC(=O)O)cc3)c(F)c2F)cc1,+,n,n,n
CCOC(=O)/C=C1/N(C)c2ccccc2C1(C)C,n,n,n,n
COCCN1CCC(CO)C1 (centres undefined),n,n,n,n
CCN(CC)c1ccc(/C=N/NC(=O)CNC(=O)c2ccc3c(c2)OCCO3)cc1,n,n,74,n
COc1ccc(/C=C2/SC(=S)N(CCCC(=O)Nc3cccc(O)c3)C2=O)cc1,u,n,97,n
COc1ccc(/C=C2\SC(=S)N(CCCC(=O)N3CCCCC3CCO)C2=O)cc1 (centres undefined),+,n,n,n
CN(CCOc1ccc(Cl)cc1)C(=O)CN1C(=O)NC2(CCCC2)C1=O,n,n,n,n
CNc1ccccc1C(C)(C)c1cc(-c2cccc(OC)c2)no1,+,n,n,n
CN(Cc1ccccc1)C(=O)c1ccc(NC(=O)Cc2ccc(NC(=O)C3CCN(C(=O)CCc4ccccc4)CC3)cc2)cc1,n,n,n,n
N#CCSc1ccccc1NC(=O)COC(=O)Cc1c[nH]c2ccccc12,+,n,n,n
O=C1Cc2ccccc2C(=O)N1,n,n,n,35
COc1cc(N)ccc1Nc1c2ccccc2nc2ccccc12,u,n,n,n
O=C(N/N=C/c1ccc(OC(=O)c2cccc(F)c2)cc1)c1cccnc1,n,n,n,41
COc1cccc(NC(=O)C(NCCc2ccc(S(N)(=O)=O)cc2)c2ccccc2)c1 (centres undefined),n,n,n,n
CC(C)(C)n1nc2c(c1NC(=O)COc1ccc(Cl)cc1)CS(=O)(=O)C2,n,n,n,n
CN(Cc1cnn(-c2ccccc2)c1)C(=O)c1ccc(S(=O)(=O)NCc2ccco2)cc1,n,n,n,45
c1cc2nc(C34CC5CC(CC(C5)C3)C4)[nH]c2cn1,+,n,n,n
O=C1C(=Cc2ccccc2Cl)CCc2ccccc21,n,n,n,n
O=C(O)C(Cc1ccccc1)N1C(=O)/C(=C/c2cccs2)SC1=S (centres undefined),n,n,n,n
COc1ccc(CCCC(=O)NCC(=O)N/N=C/c2cc(Cl)ccc2OC)cc1,n,n,n,n
C[N+](C)(C)CC/C=C1/c2ccccc2CSc2ccccc21,n,n,n,n
O=S(=O)(NCc1ccc(C(F)(F)F)cc1)c1ccc(-n2cnnn2)cc1,+,n,n,n
O=[N+]([O-])c1cccc(CN2CCCCCC2)c1,n,n,n,n
Nc1c(C(=O)c2ccccc2)sc2snc(SCC(=O)c3ccccc3)c12,+,n,n,n
SMILES,Myeloid diff 2,HNF4A DNA FP,Granule exo inh,CSN deneddyl inh
Cn1c(N2CCN(C(c3ccccc3)c3ccccc3)CC2)nc2ccccc21,n,n,n,n
CC(=O)Nc1cc[n+](C(C)C(=O)c2ccc(Br)cc2)cc1 (centres undefined),+,n,n,n
O=S(=O)(N=C1C=CC(=NS(=O)(=O)c2ccccc2)c2ccccc21)c1ccccc1,+,n,n,n
Cn1nnnc1SCc1nc2scc(-c3ccccc3)c2c(=O)[nH]1,n,n,n,n
COc1ccc2[nH]c(C)c(CCN(Cc3cccs3)C(=S)Nc3cccc(F)c3)c2c1,+,n,n,n
COc1cc(CN2CCc3c([nH]c4ccccc34)C2)cc(OC)c1,+,n,n,n
O=C(/C=C/c1ccc(NC(=O)c2ccccc2-c2ccccc2C(=O)O)cc1)c1ccccc1,n,n,n,50.5
Cc1cc2c(cc1C)-n1nnnc1C(N1CCN(CC(=O)N3CCCC3)CC1)C(=O)N2 (centres undefined),n,n,n,n
Cc1cc(C)nc(NC(C)(C)C(=O)O)n1,n,47,n,n
C=CCn1c(SCC(=O)c2cccs2)nc2sc(C)c(C)c2c1=O,+,n,n,n
CCOC(=O)C1=C(COC(=O)CCOc2ccccc2)NC(=O)NC1C (centres undefined),n,n,n,n
COC(=O)c1c(NC(=O)c2ccc(OC(C)C)cc2)sc2c1CC(C)(C)NC2(C)C,+,n,n,n
Cc1ccc([N+](=O)[O-])cc1N/C=C1\CCc2ccccc2C1=O,n,n,57,n
COc1ccc(C2(c3ccc(OC)cc3)NC(=O)N(CC(=O)N(C)C3CCC(C)CC3)C2=O)cc1 (centres undefined),n,n,n,n
COC(=O)c1c(NC(=O)c2ccccc2)sc2c1CC(C)(C)NC2(C)C,n,n,n,n
CC(NC(=O)C1CCN(C(=O)c2cccs2)CC1)c1ccc(S(N)(=O)=O)cc1 (centres undefined),n,n,n,101
CNS(=O)(=O)c1cccc(C(=O)OCC(=O)c2ccc3[nH]c(=O)[nH]c3c2)c1,n,n,n,54.2
Cc1nn(-c2ccccn2)c2c1C(=O)CC(C)(C)C2N=[N+]=[N-] (centres undefined),n,n,n,n
COc1ccccc1NC(=O)C(C)OC(=O)c1cccc(-n2cnnn2)c1 (centres undefined),n,n,n,n
CCCCOc1ccc(-c2cc(C(F)(F)F)c(C#N)c(SCC(=O)O)n2)cc1,+,n,n,n
COc1ccc(/C=C2\SC(=S)N(CCCC(=O)N3CCN(C)CC3)C2=O)cc1,x,n,63,n
Cc1ccc(Cl)cc1C1=CC(=O)C[C@H](c2ccc(F)cc2)C1,n,n,n,n
CCN1CCN(C(c2cccc(OC)c2OC)c2nnnn2Cc2ccco2)CC1 (centres undefined),n,n,n,n
CC(NC(=O)/C(C#N)=C/c1ccc([N+](=O)[O-])o1)c1ccccc1 (centres undefined),u,n,67,n
CC1CC(C)CN(C(=O)COC(=O)CCC(=O)c2cccs2)C1 (centres undefined),n,n,n,n
SMILES,Myeloid diff 2,HNF4A DNA FP,Granule exo inh,CSN deneddyl inh
Fc1ccc(NCc2cn3ccccc3n2)cc1,+,n,n,n
O=[N+]([O-])c1ccc(Cl)c(C2Nc3cccc4cccc(c34)N2)c1,n,n,56,n
CCCCCCCCN1C(=O)[C@H](CC(=O)NCCCOC)C[C@@]2(C(=O)OCC)CCCC=C12,n,n,n,n
Cc1ccc(C(=O)Nc2ccc(N3CCCCC3)cc2)cc1,n,n,n,n
O=C(O)c1ccccc1C(=O)OCCCc1ccncc1,n,n,n,n
CC(=O)N1CCc2cc(N=NC3=C(O)CC(C)(C)CC3=O)ccc21,n,66,n,n
N#Cc1c(C(F)(F)F)cc(-c2ccc(F)cc2)nc1SCC(=O)O,n,n,n,n
CC(C)c1ccc(S(=O)(=O)N2CCN(C(=O)C3CCN(C(=O)c4ccc(F)cc4)CC3)CC2)cc1,n,n,n,n
OCCN(CCO)c1cc2c3ccccc3ccc2c2ccccc12,n,n,n,45
CCc1ccc2nc3nc(C)cc(C)c3c(N)c2c1,+,n,n,n
Cc1cccc(-n2cnc3cc(C(=O)NCC4CCCO4)ccc32)c1 (centres undefined),n,n,n,n
CCn1cc(C(=O)NCCCN2CCC(C)CC2)c(=O)c2cc(S(=O)(=O)N3CCOCC3)ccc21,n,n,n,n
COc1ccc(OCC(=O)Nc2c3c(nn2C(C)(C)C)CS(=O)(=O)C3)cc1,+,n,n,n
